Experimental data reported in ChEMBL document CHEMBL4190344, “Synthesis of substituted phenanthrene-9-benzimidazole conjugates: Cytotoxicity evaluation and apoptosis inducing studies” (Eur J Med Chem, 2017).
Calls of active or inactive are those of the source. The rule behind the calls is not given here.

Assays:
PC-3 [1] = experiment: Induction of cell death in human PC3 cells assessed as induction of chromatin condensation at 10 uM incubated for 48 hrs by acridine orange and ethidium bromide staining based fluorescence microscopy; assay type: functional
Outline: (§1)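 PC-3 cells (1 × 10^6 cells/mL) were treated with compound and kept 48 h at 37 °C, 5% CO2. Acridine orange and ethidium bromide (10 µg/mL) were added in equal volumes. After 10 min, cells were imaged by fluorescence microscopy (ex 488/em 550 nm, 200×).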

BT-549 = experiment: Cytotoxicity in human BT549 cells incubated for 48 hrs by MTT assay; assay type: functional, cell-based; conditions: BT-549, 48 h
Outline: (§2)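 Cells (1 × 10^4/well) were seeded in medium with 10% FBS and left 24 h at 37 °C. Compound diluted in medium was then added, alongside a vehicle control, for 48 h. MTT (5 mg/mL stock) was added for 4 h, formazan dissolved in DMSO and absorbance read at 570 nm. IC50 taken as the concentration giving 50% inhibition.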

PC-3 [2] = experiment: Cytotoxicity in human PC3 cells incubated for 48 hrs by MTT assay; assay type: functional, cell-based; conditions: PC-3, 48 h; outline: as §2
DU-145 = experiment: Cytotoxicity in human DU145 cells incubated for 48 hrs by MTT assay; assay type: functional, cell-based; conditions: DU-145, 48 h; outline: as §2
PC-3 [3] = experiment: Cytotoxicity in human PC3 cells assessed as reduction in cell viability at 2.5 to 10 uM incubated for 48 hrs by phase contrast microscopy; assay type: functional, cell-based
Outline: (§3)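 PC-3 cells at 1 × 10^5 cells/mL adhered overnight, then received compound at 2.5, 5.0 or 10.0 µM. After 48 h, morphology (viable cell number, nuclear shrinkage, detachment) was imaged by phase contrast microscopy.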

PC-3 [4] = experiment: Induction of morphological changes in human PC3 cells assessed as increase in nuclear shrinkage at 2.5 to 10 uM incubated for 48 hrs by phase contrast microscopy; assay type: functional, cell-based; outline: as §3
PC-3 [5] = experiment: Induction of morphological changes in human PC3 cells assessed as increase in cell detachment at 2.5 to 10 uM incubated for 48 hrs by phase contrast microscopy; assay type: functional, cell-based; outline: as §3
PC-3 [6] = experiment: Induction of cell death in human PC3 cells assessed as induction of cell shrinkage at 10 uM incubated for 48 hrs by acridine orange and ethidium bromide staining based fluorescence microscopy; assay type: functional; outline: as §1
PC-3 [7] = experiment: Cell cycle arrest in human PC3 cells assessed as accumulation at G0/G1 phase at 2.5 uM incubated for 24 hrs by propidium iodide staining based flow cytometry (reference value: 56.67%); assay type: functional
PC-3 [8] = experiment: Cell cycle arrest in human PC3 cells assessed as accumulation at G2/M phase at 2.5 uM incubated for 24 hrs by propidium iodide staining based flow cytometry (reference value: 25.96%); assay type: functional
PC-3 [9] = experiment: Cell cycle arrest in human PC3 cells assessed as accumulation at G0/G1 phase at 5 uM incubated for 24 hrs by propidium iodide staining based flow cytometry (reference value: 56.67%); assay type: functional
PC-3 [10] = experiment: Cell cycle arrest in human PC3 cells assessed as accumulation at G2/M phase at 5 uM incubated for 24 hrs by propidium iodide staining based flow cytometry (reference value: 25.96%); assay type: functional
PC-3 [11] = experiment: Cell cycle arrest in human PC3 cells assessed as accumulation at subG1 phase at 2.10 uM incubated for 24 hrs by propidium iodide staining based flow cytometry (reference value: 1.71%); assay type: functional
PC-3 [12] = experiment: Induction of mitochondrial membrane potential loss in human PC3 cells assessed as JC1 monomer level at 2.5 uM incubated for 24 hrs by JC1 staining based flow cytometry (reference value: 22.8%); assay type: functional
PC-3 [13] = experiment: Induction of mitochondrial membrane potential loss in human PC3 cells assessed as JC1 aggregate level at 5 uM incubated for 24 hrs by JC1 staining based flow cytometry (reference value: 76.94%); assay type: functional
PC-3 [14] = experiment: Induction of mitochondrial membrane potential loss in human PC3 cells assessed as JC1 monomer level at 10 uM incubated for 24 hrs by JC1 staining based flow cytometry (reference value: 22.8%); assay type: functional
Calf thymus DNA = experiment: Binding affinity to calf thymus DNA assessed as increase in relative viscosity of DNA-compound complex at 5 uM by viscometry; assay type: nucleic-acid assay; conditions: Bos taurus
Outline: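 Viscosity titration of test compound (5 µM) into CT-DNA (50 µM) in 100 mM Tris-HCl pH 7.0. Rolling-ball viscometer, ball fall time read at angles of 20° to 70°, Peltier-held temperature, viscosity calculated at 25 °C.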

PC-3 [15] = experiment: Induction of apoptosis in human PC3 cells assessed as necrotic cells level at 2.5 uM incubated for 24 hrs by annexin V-FITC/propidium iodide dual staining based flow cytometry (reference value: 0.59%); assay type: functional
Outline: (§4)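 PC-3 cells were grown 24 h, then treated 24 h at 2.5, 5.0 or 10 µM. Cells were trypsinised, washed twice in ice-cold PBS and stained in binding buffer with Annexin V-FITC followed by propidium iodide at room temperature in the dark. 10,000 cells per sample were run on a flow cytometer, with quadrants scored as live, early apoptotic, late apoptotic or necrotic.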

PC-3 [16] = experiment: Induction of apoptosis in human PC3 cells assessed as early apoptotic cells level at 5 uM incubated for 24 hrs by annexin V-FITC/propidium iodide dual staining based flow cytometry (reference value: 11.76%); assay type: functional; outline: as §4
PC-3 [17] = experiment: Induction of apoptosis in human PC3 cells assessed as late apoptotic cells level at 5 uM incubated for 24 hrs by annexin V-FITC/propidium iodide dual staining based flow cytometry (reference value: 10.92%); assay type: functional; outline: as §4
PC-3 [18] = experiment: Induction of apoptosis in human PC3 cells assessed as viable cells level at 10 uM incubated for 24 hrs by annexin V-FITC/propidium iodide dual staining based flow cytometry (reference value: 76.73%); assay type: functional; outline: as §4
PC-3 [19] = experiment: Induction of apoptosis in human PC3 cells assessed as early apoptotic cells level at 10 uM incubated for 24 hrs by annexin V-FITC/propidium iodide dual staining based flow cytometry (reference value: 11.76%); assay type: functional; outline: as §4
PC-3 [20] = experiment: Cell cycle arrest in human PC3 cells assessed as accumulation at G2/M phase at 10 uM incubated for 24 hrs by propidium iodide staining based flow cytometry (reference value: […])

- Activity (Calf thymus DNA): Active
Compound: COc1ccc2cc(-c3nc4ccc(F)cc4[nH]3)c3cc(OC)c(OC)cc3c2c1
- Activity (PC-3 [1]): Active
- IC50 (BT-549): 13.2 µM
- IC50 (PC-3 [2]): 6.32 µM
- IC50 (DU-145): > 20 µM
- Activity (PC-3 [3]): Active
- Activity (PC-3 [4]): Active
- Activity (PC-3 [5]): Active
- Activity (PC-3 [6]): Active
- Activity (PC-3 [7]): 55.93%
- Activity (PC-3 [8]): 27.8%
- Activity (PC-3 [9]): 49.29%
- Activity (PC-3 [10]): 29.78%
- Activity (PC-3 [11]): 5.01%
- Activity (PC-3 [12]): 33.35%
- Activity (PC-3 [13]): 32.38%
- Activity (PC-3 [14]): 95.64%
- Activity (PC-3 [15]): 0.21%
- Activity (PC-3 [16]): 33.41%
- Activity (PC-3 [17]): 34.03%
- Activity (PC-3 [18]): 27.68%
- Activity (PC-3 [19]): 22.94%
- Activity (PC-3 [20]): 44.16%
